Measurements from publication PMC2757176 (The Journal of biological chemistry, 2009).
Non-standard residues stand in square brackets, D forms with d. Residues, ends and D or L forms follow the SMILES beside them. *: point of attachment. Biotin = O=C1N[C@H]2[C@H](CS[C@H]2CCCCC(=O)*)N1; pY = N[C@@H](Cc1ccc(OP(=O)(O)O)cc1)C(=O)O

How the values were obtained:
Assay in all cases: Biacore
Assay type in all cases: binding
human LCK SH3-SH2 = human LCK SH3-SH2 (Homo sapiens, UniProt P06239)
How it was run: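 Recombinant human LCK SH3-SH2 (aa 58–230), N-terminal His-tagged, nickel-agarose purified, gel-filtered; concentration from A280 using a theoretical extinction coefficient. BIAcore 3000 at 37 °C: ~3000 RU streptavidin amine-coupled to CM5 captured biotinylated peptides (CD2 proline-rich peptides ~100 RU; phospho-CD244 ITSM1 ~25 RU). Protein passed at various concentrations; equilibrium binding fitted for Kd against a control flow cell.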

human FYN SH3-SH2 = human FYN SH3-SH2 (Homo sapiens, UniProt P06241)
Sequence of human FYN SH3-SH2 (P06241 82-248): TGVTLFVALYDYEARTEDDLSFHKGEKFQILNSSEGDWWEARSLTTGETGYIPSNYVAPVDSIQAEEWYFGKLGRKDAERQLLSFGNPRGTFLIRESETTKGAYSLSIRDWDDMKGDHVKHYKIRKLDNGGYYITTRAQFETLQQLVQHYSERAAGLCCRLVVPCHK

human PLC-γ1 SH2 N+C = biological target: T1, human PLC-γ1 SH2 N+C (Homo sapiens, UniProt P19174); settings: ratio of SPR affinities, PLC-γ1 SH2 N+C versus FYN-SH3-SH2
T1 sequence (P19174 545-749): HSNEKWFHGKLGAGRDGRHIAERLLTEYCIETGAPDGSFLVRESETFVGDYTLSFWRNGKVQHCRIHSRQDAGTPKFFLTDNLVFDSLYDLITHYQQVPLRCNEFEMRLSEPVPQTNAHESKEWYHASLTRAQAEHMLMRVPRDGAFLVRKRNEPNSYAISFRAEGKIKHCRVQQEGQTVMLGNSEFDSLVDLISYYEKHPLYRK

Sequence of human LCK SH3-SH2 (P06239 58-230): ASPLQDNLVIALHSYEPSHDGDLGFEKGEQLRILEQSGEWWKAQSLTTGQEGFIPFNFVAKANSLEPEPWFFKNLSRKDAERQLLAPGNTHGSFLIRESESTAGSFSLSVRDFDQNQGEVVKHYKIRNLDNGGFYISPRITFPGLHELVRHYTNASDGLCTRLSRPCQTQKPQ

CC(C)[C@H](NC(=O)[C@H](CCCNC(=N)N)NC(=O)[C@H](Cc1c[nH]cn1)NC(=O)CNC(=O)[C@@H]1CCCN1C(=O)[C@@H]1CCCN1C(=O)[C@@H]1CCCN1C(=O)[C@@H]1CCCN1C(=O)[C@H](CCCNC(=N)N)NC(=O)[C@H](Cc1c[nH]cn1)NC(=O)[C@H](CO)NC(=O)[C@@H]1CCCN1C(=O)[C@H](C)NC(=O)[C@H](CCC(N)=O)NC(=O)[C@H](CO)NC(=O)[C@H](CCCNC(=N)N)NC(=O)[C@H](Cc1c[nH]cn1)NC(=O)CNC(=O)[C@@H]1CCCN1C(=O)[C@@H]1CCCN1C(=O)[C@@H]1CCCN1C(=O)[C@@H]1CCCN1C(=O)[C@@H]1CCCN1C(=O)[C@H](Cc1c[nH]cn1)NC(=O)CCCC[C@@H]1SC[C@@H]2NC(=O)N[C@@H]21)C(=O)N[C@@H](CCC(N)=O)C(=O)O [CD2-281-305] (Biotin-HPPPPPGHRSQAPSHRPPPPGHRVQ-OH)
Kd (human LCK SH3-SH2): > 1000 µM

CC(C)C[C@H](NC(=O)[C@@H]1CCCN1C(=O)[C@@H]1CCCN1C(=O)CNC(=O)[C@H](CCCCN)NC(=O)[C@H](CCC(N)=O)NC(=O)CCCC[C@@H]1SC[C@@H]2NC(=O)N[C@@H]21)C(=O)N1CCC[C@H]1C(=O)N[C@@H](CCCNC(=N)N)C(=O)N1CCC[C@H]1C(=O)N[C@@H](CCCNC(=N)N)C(=O)N[C@H](C(=O)N[C@@H](CCC(N)=O)C(=O)N1CCC[C@H]1C(=O)N[C@@H](CCCCN)C(=O)N1CCC[C@H]1C(=O)N1CCC[C@H]1C(=O)N[C@@H](Cc1c[nH]cn1)C(=O)NCC(=O)O)C(C)C [CD2-322] (Biotin-QKGPPLPRPRVQPKPPHG-OH)
Kd (human LCK SH3-SH2): > 1000 µM

CC(C)C[C@H](NC(=O)[C@@H](NC(=O)[C@H](CC(=O)O)NC(=O)[C@@H](NC(=O)[C@H](Cc1ccc(OP(=O)(O)O)cc1)NC(=O)[C@H](CC(=O)O)NC(=O)[C@H](CO)NC(=O)[C@H](CC(N)=O)NC(=O)[C@H](CO)NC(=O)[C@H](CC(N)=O)NC(=O)CCCC[C@@H]1SC[C@@H]2NC(=O)N[C@@H]21)C(C)C)C(C)C)C(=O)N1CCC[C@H]1C(=O)O [EAT-2 127] (Biotin-NSNSD[pY]VDVLP-OH)
FYN binding, fold weaker than to the CD244 ITSM (human FYN SH3-SH2; ratio of SPR affinities, relative to CD244 ITSM 1 peptide): ~ 5 fold | fold increase in affinity of PLC-γ1 compared with FYN binding (human PLC-γ1 SH2 N+C): 30 fold

Biotin-KQFQP[pY]FIPIN-OH [CTLA-4, reference compound]
FYN-SH3-SH2 binding to immobilised peptide (in words) (human FYN SH3-SH2; SPR, 37 °C, biotinylated peptide on streptavidin chip): Negligible binding
